Tests used:
[1] = system: Rat; experiment: concentration in plasma after dosing; conditions: dosed: Perfluorodecanoic acid, 2 mg/kg, iv, Male, F344
[2] = system: Rat; experiment: concentration in plasma after dosing; conditions: dosed: Perfluorodecanoic acid, 2 mg/kg, iv, Male, F344; remark: listed apart in the source
[3] = system: Rat; experiment: concentration in plasma after dosing; conditions: dosed: Perfluorodecanoic acid, 2 mg/kg, iv, Male, F344; remark: listed apart in the source
[4] = system: Rat; experiment: concentration in kidney after dosing; conditions: 864 h; dosed: Perfluorodecanoic acid; 10 mg/kg; oral; Male; Harlan Sprague Dawley
[5] = system: Rat; experiment: concentration in plasma after dosing; conditions: 5 min; dosed: dichloroacetic acid; 10 mg/kg; iv; Male; F344
[6] = system: Rat; experiment: concentration in plasma after dosing; conditions: 2.5 min; dosed: Wyeth-14643; 2.0 mg/kg; iv; Male; Sprague-Dawley
[7] = system: human; experiment: concentration in blood after dosing; negative times count back from the end of exposure; conditions: dosed: trichloroethylene, inhalation
Method in brief: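 Sampling and analytical methods are those of each source and frequently went unreported. The concentration-versus-time and amount-versus-time points were compiled from published in vivo toxicokinetic studies and two structured collections. Most were digitised from plot screenshots with WebPlotDigitizer, with others copied from tables, in the reported units.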

[8] = system: Rat; experiment: concentration in kidney after dosing; conditions: 3 h; dosed: Fluorotelomer alcohol 8+2; 24 mg/kg; oral; Male; Harlan Sprague Dawley
[9] = system: Rat; experiment: concentration in plasma after dosing; conditions: dosed: Fluorotelomer alcohol 8+2, 40 mg/kg, iv, Female, Harlan Sprague-Dawley
[10] = system: Rat; experiment: concentration in heart after dosing; conditions: 10 min; dosed: Thiodiglycolic Acid; 20 mg/kg; iv; Male; F344
[11] = system: Rat; experiment: concentration in heart after dosing; conditions: 6.667 h; dosed: Thiodiglycolic Acid; 20 mg/kg; iv; Female; Harlan Sprague Dawley
[12] = system: Rat; experiment: concentration in heart after dosing; conditions: 1 h; dosed: Thiodiglycolic Acid; 20 mg/kg; iv; Female; Harlan Sprague Dawley
[13] = system: Rat; experiment: concentration in thymus after dosing; conditions: 20 min; dosed: Thiodiglycolic Acid; 20 mg/kg; iv; Female; Harlan Sprague Dawley
[14] = system: Rat; experiment: concentration in thymus after dosing; conditions: 7 h; dosed: Bis 2-Chloroethoxy Methane; 20 mg/kg; iv; Male; F344
[15] = system: Rat; experiment: concentration in heart after dosing; conditions: 10 min; dosed: Bis 2-Chloroethoxy Methane; 20 mg/kg; iv; Female; F344
[16] = system: Rat; experiment: concentration in liver after dosing; conditions: 3 h; dosed: Bis 2-Chloroethoxy Methane; 20 mg/kg; iv; Male; F344
[17] = system: Rat; experiment: concentration in thymus after dosing; conditions: 7 h; dosed: Bis 2-Chloroethoxy Methane; 20 mg/kg; iv; Female; F344
[18] = system: Rat; experiment: concentration in thymus after dosing; conditions: 20 min; dosed: Bis 2-Chloroethoxy Methane; 20 mg/kg; iv; Female; F344
[19] = system: Rat; experiment: concentration in plasma after dosing; conditions: 3 h; dosed: Bis 2-Chloroethoxy Methane; 40 mg/kg; iv; Male; Harlan Sprague Dawley
[20] = system: Rat; experiment: concentration in plasma after dosing; conditions: 3 h; dosed: Bis 2-Chloroethoxy Methane; 20 mg/kg; iv; Male; F344
[21] = system: Rat; experiment: concentration in plasma after dosing; conditions: 1 h; dosed: Di-n-butyl phthalate; 20 mg/kg; iv; Male; Sprague-Dawley
[22] = system: Rat; experiment: concentration in plasma after dosing; conditions: 20 h; dosed: Di-n-butyl phthalate; 100 mg/kg; oral; Male; Sprague-Dawley
[23] = system: Rat; experiment: concentration in plasma after dosing; conditions: 40 min; dosed: Di-n-butyl phthalate; 50 mg/kg; oral; Male; Sprague-Dawley

O=C(O)C(F)(F)C(F)(F)C(F)(F)C(F)(F)C(F)(F)C(F)(F)C(F)(F)C(F)(F)C(F)(F)F [Perfluorodecanoic acid]
concentration in plasma ([1]; 6 h): 5760 ng/mL
concentration in plasma ([1]; 864 h): 777 ng/mL
concentration in plasma ([2]; 12 h): 4670 ng/mL
concentration in plasma ([2]; 1200 h): 1400 ng/mL
concentration in plasma ([3]; 24 h): 4280 ng/mL
concentration in plasma ([3]; 1848 h): 646 ng/mL
concentration in kidney [4]: 6720 ng/g

O=C(O)C(Cl)Cl [dichloroacetic acid]
concentration in plasma [5]: 12400 ng/mL

Cc1cccc(Nc2cc(Cl)nc(SCC(=O)O)n2)c1C
concentration in plasma [6]: 29300 ng/mL

O=C(O)C(Cl)(Cl)Cl [trichloroacetic acid]
concentration in blood ([7]; 0 h, 1348 mg, duration: 2 hr - 20 min): 3 mg/kg
concentration in blood ([7]; 0 h, 1681 mg, duration: 2 hr - 20 min): 2.8 mg/kg
concentration in blood ([7]; 0 h, 3907 mg, duration: 2 hr - 20 min): 3 mg/kg
concentration in blood ([7]; 324 s, 100 ppm, duration: 4 hr, person): 3160 ng/mL
concentration in blood ([7]; 0.1859 h, 100 ppm, duration: 4 hr, person): 3830 ng/mL
concentration in blood ([7]; 0.2626 h, 100 ppm, duration: 4 hr, person): 3950 ng/mL
concentration in blood ([7]; 0.4953 h, 100 ppm, duration: 4 hr, person): 4150 ng/mL
concentration in blood ([7]; 0.5 h, 1348 mg, duration: 2 hr - 20 min): 3.5 mg/kg
concentration in blood ([7]; 0.5 h, 1681 mg, duration: 2 hr - 20 min): 3.6 mg/kg
concentration in blood ([7]; 0.5 h, 3907 mg, duration: 2 hr - 20 min): 3.9 mg/kg
concentration in blood ([7]; 0.7295 h, 100 ppm, duration: 4 hr, person): 3520 ng/mL
concentration in blood ([7]; 1 h, 1348 mg, duration: 2 hr - 20 min): 3.7 mg/kg
concentration in blood ([7]; 1 h, 1681 mg, duration: 2 hr - 20 min): 3.9 mg/kg
concentration in blood ([7]; 1 h, 3907 mg, duration: 2 hr - 20 min): 4.5 mg/kg
concentration in blood ([7]; 1.042 h, 100 ppm, duration: 4 hr, person): 4390 ng/mL
concentration in blood ([7]; 1.5 h, 1348 mg, duration: 2 hr - 20 min): 4.1 mg/kg
concentration in blood ([7]; 1.5 h, 1681 mg, duration: 2 hr - 20 min): 4.5 mg/kg
concentration in blood ([7]; 1.5 h, 3907 mg, duration: 2 hr - 20 min): 5.3 mg/kg
concentration in blood ([7]; 2 h, 1348 mg, duration: 2 hr - 20 min): 4.5 mg/kg
concentration in blood ([7]; 2 h, 1681 mg, duration: 2 hr - 20 min): 5.2 mg/kg
concentration in blood ([7]; 2 h, 3907 mg, duration: 2 hr - 20 min): 5.4 mg/kg
concentration in blood ([7]; 2.008 h, 100 ppm, duration: 4 hr, person): 4230 ng/mL
concentration in blood ([7]; 2.056 h, 100 ppm, duration: 4 hr, person): 4950 ng/mL
concentration in blood ([7]; 4.002 h, 100 ppm, duration: 4 hr, person): 5130 ng/mL
concentration in blood ([7]; 4.087 h, 100 ppm, duration: 4 hr, person): 5830 ng/mL
concentration in blood ([7]; 5.968 h, 100 ppm, duration: 4 hr, person): 6280 ng/mL
concentration in blood ([7]; 6.071 h, 100 ppm, duration: 4 hr, person): 5770 ng/mL
concentration in blood ([7]; 8.056 h, 100 ppm, duration: 4 hr, person): 6100 ng/mL
concentration in blood ([7]; 8.086 h, 100 ppm, duration: 4 hr, person): 6680 ng/mL
concentration in blood ([7]; 10.05 h, 100 ppm, duration: 4 hr, person): 6680 ng/mL
concentration in blood ([7]; 10.13 h, 100 ppm, duration: 4 hr, person): 7050 ng/mL
concentration in blood ([7]; 12.03 h, 100 ppm, duration: 4 hr, person): 7200 ng/mL
concentration in blood ([7]; 12.16 h, 100 ppm, duration: 4 hr, person): 7480 ng/mL
concentration in blood ([7]; 14.01 h, 100 ppm, duration: 4 hr, person): 7110 ng/mL
concentration in blood ([7]; 14.05 h, 100 ppm, duration: 4 hr, person): 7820 ng/mL
concentration in blood ([7]; 16 h, 100 ppm, duration: 4 hr, person): 7960 ng/mL
concentration in blood ([7]; 16.01 h, 100 ppm, duration: 4 hr, person): 7740 ng/mL
concentration in blood ([7]; 17.81 h, 100 ppm, duration: 4 hr, person): 8690 ng/mL
concentration in blood ([7]; 17.98 h, 100 ppm, duration: 4 hr, person): 7930 ng/mL
concentration in blood ([7]; 21 h, 1348 mg, duration: 2 hr - 20 min): 13.3 mg/kg
concentration in blood ([7]; 21 h, 1681 mg, duration: 2 hr - 20 min): 13.6 mg/kg
concentration in blood ([7]; 21 h, 3907 mg, duration: 2 hr - 20 min): 17.8 mg/kg
concentration in blood ([7]; 41.89 h, 100 ppm, duration: 4 hr, person): 8480 ng/mL
concentration in blood ([7]; 44.06 h, 100 ppm, duration: 4 hr, person): 9620 ng/mL
concentration in blood ([7]; 65.95 h, 100 ppm, duration: 4 hr, person): 6780 ng/mL
concentration in blood ([7]; 67.63 h, 100 ppm, duration: 4 hr, person): 7420 ng/mL
concentration in blood ([7]; 89.84 h, 100 ppm, duration: 4 hr, person): 6470 ng/mL
concentration in blood ([7]; 91.02 h, 100 ppm, duration: 4 hr, person): 5310 ng/mL
concentration in blood ([7]; -0.5 h, 1348 mg, duration: 2 hr - 20 min, during exposure): 2.3 mg/kg
concentration in blood ([7]; -0.5 h, 1681 mg, duration: 2 hr - 20 min, during exposure): 1.7 mg/kg
concentration in blood ([7]; -0.5 h, 3907 mg, duration: 2 hr - 20 min, during exposure): 2.3 mg/kg
concentration in blood ([7]; -0.8992 h, 100 ppm, duration: 4 hr, person, during exposure): 2830 ng/mL
concentration in blood ([7]; -1 h, 1348 mg, duration: 2 hr - 20 min, during exposure): 1.4 mg/kg
concentration in blood ([7]; -1 h, 1681 mg, duration: 2 hr - 20 min, during exposure): 1.1 mg/kg
concentration in blood ([7]; -1 h, 3907 mg, duration: 2 hr - 20 min, during exposure): 1.6 mg/kg
concentration in blood ([7]; -1.033 h, 100 ppm, duration: 4 hr, person, during exposure): 2270 ng/mL
concentration in blood ([7]; -1.833 h, 1348 mg, duration: 2 hr - 20 min, during exposure): 0.6 mg/kg
concentration in blood ([7]; -1.833 h, 1681 mg, duration: 2 hr - 20 min, during exposure): 0.4 mg/kg
concentration in blood ([7]; -1.833 h, 3907 mg, duration: 2 hr - 20 min, during exposure): 0.7 mg/kg
concentration in blood ([7]; -1.982 h, 100 ppm, duration: 4 hr, person, during exposure): 1680 ng/mL
concentration in blood ([7]; -1.998 h, 100 ppm, duration: 4 hr, person, during exposure): 1360 ng/mL
concentration in blood ([7]; -2.832 h, 100 ppm, duration: 4 hr, person, during exposure): 741 ng/mL
concentration in blood ([7]; -3.04 h, 100 ppm, duration: 4 hr, person, during exposure): 620 ng/mL
concentration in blood ([7]; -3.442 h, 100 ppm, duration: 4 hr, person, during exposure): 210 ng/mL
concentration in blood ([7]; -3.454 h, 100 ppm, duration: 4 hr, person, during exposure): 294 ng/mL

OCCC(F)(F)C(F)(F)C(F)(F)C(F)(F)C(F)(F)C(F)(F)C(F)(F)C(F)(F)F [Fluorotelomer alcohol 8+2]
concentration in kidney [8]: 985 ng/g
concentration in plasma ([9]; 0.75 h): 2220 ng/mL
concentration in plasma ([9]; 12 h): 28.7 ng/mL

O=C(O)CSCC(=O)O [Thiodiglycolic Acid]
concentration in heart [10]: 8260 ng/g
concentration in heart [11]: 308 ng/g
concentration in heart [12]: 1530 ng/g
concentration in thymus [13]: 8060 ng/g

ClCCOCOCCCl [Bis 2-Chloroethoxy Methane]
concentration in thymus [14]: 17 ng/g
concentration in heart [15]: 11400 ng/g
concentration in liver [16]: 130 ng/g
concentration in thymus [17]: 17.7 ng/g
concentration in thymus [18]: 26100 ng/g
concentration in plasma [19]: 287 ng/mL
concentration in plasma [20]: 90.6 ng/mL

CCCCOC(=O)c1ccccc1C(=O)O [Mono-n-butyl phthalate]
concentration in plasma [21]: 2550 ng/mL
concentration in plasma [22]: 414 ng/mL
concentration in plasma [23]: 14200 ng/mL

— EPA's CvTdb concentration-time database
